The source made the active and inactive calls. The calls are words filed in the database; no cut-off is given here.

Data set [1] can be described thus: Antioxidant activity assessed as inhibition rate constant for auto-oxidation of cumene initiated by AIMN in PhCl at 30 degC. The format is functional. In short, it runs like this: (§1)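 Oxygen-uptake measurement in a two-channel differential pressure apparatus. Air-saturated cumene (3.6 M) in chlorobenzene (1:1 v/v) with AIBN 0.05 M as thermal initiator, equilibrated against a reference solution holding excess 2,2,5,7,8-pentamethyl-6-chromanol. Antioxidant injected once O2 consumption was constant. k_inh fitted from the uninhibited and inhibited O2-consumption slopes.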

For data set [2], the target named is T1, Amyloid-beta precursor protein (Homo sapiens, UniProt P05067). Kind of data set: Inhibition of self-induced amyloid beta (1 to 42) (unknown origin) aggregation by thioflavin T-based fluorometric assay. In short, it runs like this: (§2)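 HFIP-pretreated Aβ42 stock at 500 μM in CH3CN/0.3 mM Na2CO3/250 mM NaOH, diluted to 50 μM in 10 mM phosphate buffer pH 8.0 with 10 mM NaCl. Incubated at 30 °C with or without inhibitor at 50 μM (1:1 ratio); inhibitor blanks included. ThT fluorescence gave % inhibition. IC50 from concentrations giving 20–80% inhibition.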

Data set [3] concerns the target T2, Glycogen synthase kinase-3 beta (Homo sapiens, UniProt P49841). Kind of data set: Inhibition of GSK3beta (unknown origin) at 50 uM using GSM substrate after 30 mins by Kinase-Glo reagent based luminescence assay relative to control. In short, it runs like this: (§3)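 Buffer: 50 mM HEPES, 1 mM EDTA, 1 mM EGTA, 15 mM Mg acetate, pH 7.5. Enzyme 20 ng per well, GSM substrate 25 μM, ATP 1 μM, DMSO ≤1%. Incubated 30 min at 30 °C, then stopped with Kinase-Glo; luminescence read after 10 min. Activity normalised between no-inhibitor and […] total-inhibition controls. Single-point screen at 50 μM; IC50 by linear regression. Mean of two experiments, each in duplicate.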
Target sequence in this assay (P49841 whole entry, looked up): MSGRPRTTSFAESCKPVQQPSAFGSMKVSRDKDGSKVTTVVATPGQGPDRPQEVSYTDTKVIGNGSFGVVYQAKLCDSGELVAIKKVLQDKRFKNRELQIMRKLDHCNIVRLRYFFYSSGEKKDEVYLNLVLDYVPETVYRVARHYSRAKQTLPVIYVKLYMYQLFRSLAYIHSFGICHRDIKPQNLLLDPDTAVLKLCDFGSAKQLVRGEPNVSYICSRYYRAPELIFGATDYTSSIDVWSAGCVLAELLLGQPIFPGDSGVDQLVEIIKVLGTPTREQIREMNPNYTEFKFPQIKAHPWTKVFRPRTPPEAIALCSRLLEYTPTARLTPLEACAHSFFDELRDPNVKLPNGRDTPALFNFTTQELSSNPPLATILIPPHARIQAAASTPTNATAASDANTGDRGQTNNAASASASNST

Data set [4] deals with T3, Protein-glutamine gamma-glutamyltransferase (Homo sapiens, UniProt P21980).
T3 sequence (P21980 whole entry): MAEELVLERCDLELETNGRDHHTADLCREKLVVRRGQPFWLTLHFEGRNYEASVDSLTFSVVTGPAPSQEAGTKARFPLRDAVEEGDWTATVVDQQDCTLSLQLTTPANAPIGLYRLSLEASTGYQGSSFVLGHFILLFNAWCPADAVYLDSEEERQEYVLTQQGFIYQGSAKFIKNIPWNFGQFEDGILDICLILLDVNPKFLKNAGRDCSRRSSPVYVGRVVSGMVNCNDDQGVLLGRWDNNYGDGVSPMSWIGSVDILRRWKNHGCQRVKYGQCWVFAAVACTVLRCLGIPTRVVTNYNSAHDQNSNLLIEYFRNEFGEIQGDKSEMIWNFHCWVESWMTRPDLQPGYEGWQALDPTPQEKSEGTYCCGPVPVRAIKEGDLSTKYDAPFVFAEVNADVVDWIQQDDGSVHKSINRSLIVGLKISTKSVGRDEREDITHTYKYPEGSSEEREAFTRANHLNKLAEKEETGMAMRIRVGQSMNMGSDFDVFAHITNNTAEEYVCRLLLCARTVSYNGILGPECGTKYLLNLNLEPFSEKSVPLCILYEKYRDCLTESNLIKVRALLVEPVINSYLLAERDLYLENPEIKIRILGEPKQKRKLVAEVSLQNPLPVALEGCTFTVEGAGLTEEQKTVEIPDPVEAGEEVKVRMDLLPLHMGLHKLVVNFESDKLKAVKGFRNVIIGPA
Kind of data set: Inhibition recombinant human TG2 using N-CbzGlu(gamma-p-nitrophenylester)Gly as substrate after 10 mins.

Data set [5] addresses T1, Amyloid-beta precursor protein. Kind of data set: Inhibition of self-induced amyloid beta (1 to 42) (unknown origin) aggregation at 50 uM by thioflavin T-based fluorometric assay relative to control. In short, it runs like this: as §2
A short description of data set [6]: Metal chelating activity assessed as compound-Cu2+ complex formation at 7.5 uM in presence of 0.5 to 2 equiv of Cu2+ by UV-Visible differential spectroscopic method. In short, it runs like this: (§4)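 Stock solutions: 1 mM ligand and 1 mM CuCl2 in methanol, N2-purged. Fixed ligand (5–15 μM) titrated with CuCl2 up to 3 equivalents, deoxygenated, scanned 200–600 nm at room temperature in a 10 mm quartz cuvette against methanol. Ligand-only and metal-only spectra subtracted to give differential spectra, followed at 460 and 374 nm.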

Data set [7] in a line: Metal chelating activity assessed as compound-Cu2+ complex formation at 7.5 uM by UV-Visible differential spectroscopic method. The procedure, abridged:
as §4

Data set [8] deals with T1, Amyloid-beta precursor protein. The data set is described as follows: Inhibition of self-induced amyloid beta (1 to 42) (unknown origin) aggregation by thioflavin T-based fluorometric assay relative to control. As to conditions: concentration not given here. In short, it runs like this: as §2
Data set [9] is described as follows: Antioxidant activity assessed as inhibition of auto-oxidation of cumene initiated by AIMN in PhCl at 30 degC relative to caffeic acid. Format: functional. In short, it runs like this: as §1
A short description of data set [10]: Antioxidant activity assessed as inhibition of auto-oxidation of cumene initiated by AIMN in PhCl at 30 degC relative to ethyl ferulate. The format is functional. As to conditions: for inhibition: dose or concentration not given here. In short, it runs like this:
as §1

Data set [11] can be described thus: Passive permeability of the compound at 100 uM after 6 hrs by PAMPA.
The target in data set [12] is Luciferin 4-monooxygenase (Photinus pyralis) (UniProt P08659). The data set is described as follows: Inhibition of firefly luciferase activity up to 3 mM after 30 mins by luminescence assay. The procedure, abridged:
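Luciferase interference check: the Kinase-Glo luminescence read-out was run without GSK-3β, with compound up to 3 mM.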

Data set [13] in a line: Pro-oxidant activity in water assessed as auto-oxidation initiated by Cu+/Cu2+ couple in presence of H2O2. The format is toxicity. Particulars: buffer.
For data set [14], the target named is T2, Glycogen synthase kinase-3 beta. Kind of data set: Inhibition of GSK3beta (unknown origin) using GSM substrate after 30 mins by Kinase-Glo reagent based luminescence assay. In short, it runs like this: as §3
Target sequence in this assay (P49841 whole entry): as the sequence (P49841 whole entry, looked up) above
In data set [15] the test system is Cortical neurone. Kind of data set: Neuroprotective activity against glutamate-induced oxidative stress in Sprague-Dawley rat primary cortical neurons assessed as reduction in cell death at 12.5 to 50 uM after 24 hrs by MTT assay. Format: functional, cell-based. As to conditions: prague-Dawley. In short, it runs like this:
(§5)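 Immature E17 primary cortical neurons plated at 10^6 cells/ml. At DIV1, rinsed and given increasing compound concentrations, with or without 5 mM glutamate added at the same time. Viability by MTT after 24 h, across three neuronal preparations. Two-way ANOVA with Bonferroni post hoc test.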

The test system of data set [16] is Cortical neurone. Kind of data set: Cytotoxicity against Sprague-Dawley rat primary cortical neurons assessed as reduction in cell viability up to 50 uM after 24 hrs by MTT assay. Format: cell-based. In short, it runs like this: as §5
The nature of data set [17]: Antioxidant activity in pH 7.4 phosphate buffer assessed as inhibition rate constant for auto-oxidation of THF initiated by AAPH at 30 degC.

T1 sequence (P05067 whole entry): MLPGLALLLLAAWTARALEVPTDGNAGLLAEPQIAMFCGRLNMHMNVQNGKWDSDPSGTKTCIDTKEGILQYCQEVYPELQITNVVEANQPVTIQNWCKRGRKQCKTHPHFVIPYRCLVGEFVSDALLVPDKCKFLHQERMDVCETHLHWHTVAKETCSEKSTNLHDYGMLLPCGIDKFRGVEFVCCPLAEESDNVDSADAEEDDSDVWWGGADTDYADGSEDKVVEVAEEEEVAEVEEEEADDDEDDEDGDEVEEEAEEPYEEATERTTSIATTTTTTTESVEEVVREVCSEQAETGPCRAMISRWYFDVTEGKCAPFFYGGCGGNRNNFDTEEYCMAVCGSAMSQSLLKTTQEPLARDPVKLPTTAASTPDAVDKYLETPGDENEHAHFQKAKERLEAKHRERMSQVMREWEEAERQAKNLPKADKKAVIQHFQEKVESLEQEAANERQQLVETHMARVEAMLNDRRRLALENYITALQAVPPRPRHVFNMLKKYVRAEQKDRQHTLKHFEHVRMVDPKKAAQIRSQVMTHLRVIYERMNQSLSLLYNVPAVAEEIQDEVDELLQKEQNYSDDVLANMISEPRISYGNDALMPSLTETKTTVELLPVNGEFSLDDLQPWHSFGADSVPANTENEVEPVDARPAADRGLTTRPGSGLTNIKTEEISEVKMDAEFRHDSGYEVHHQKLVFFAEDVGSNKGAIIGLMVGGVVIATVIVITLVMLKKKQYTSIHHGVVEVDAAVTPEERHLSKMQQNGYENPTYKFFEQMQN
Luciferin 4-monooxygenase (Photinus pyralis), sequence (P08659 whole entry): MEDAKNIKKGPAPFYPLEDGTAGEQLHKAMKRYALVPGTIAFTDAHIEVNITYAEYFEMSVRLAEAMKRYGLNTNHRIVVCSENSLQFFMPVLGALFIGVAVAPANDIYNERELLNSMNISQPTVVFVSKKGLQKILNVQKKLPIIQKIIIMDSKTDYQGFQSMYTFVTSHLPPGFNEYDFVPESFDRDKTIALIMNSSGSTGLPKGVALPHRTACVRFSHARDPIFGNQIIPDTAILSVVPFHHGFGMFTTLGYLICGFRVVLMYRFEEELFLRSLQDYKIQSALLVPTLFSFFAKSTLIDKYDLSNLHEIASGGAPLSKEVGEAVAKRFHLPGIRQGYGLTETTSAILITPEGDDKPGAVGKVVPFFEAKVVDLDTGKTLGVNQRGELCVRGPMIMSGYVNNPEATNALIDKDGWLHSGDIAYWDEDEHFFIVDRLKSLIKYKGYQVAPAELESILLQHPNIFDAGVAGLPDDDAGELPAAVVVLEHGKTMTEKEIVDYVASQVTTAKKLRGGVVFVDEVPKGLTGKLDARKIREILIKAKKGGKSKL

For `OCCc1ccc(O)c(O)c1`, in data set [1], the K stood at 8 ×10⁵ /M/s.

For `C=CCSC(=O)/C=C/c1ccc(O)c(O)c1`, half-maximal inhibition in data set [2] (IC50) required 12.5 µM.

With `O=c1c(O)c(-c2ccc(O)c(O)c2)oc2cc(O)cc(O)c12`, in data set [1], the K amounted to 5 ×10⁵ /M/s.

Consider `CCOC(=O)/C=C/c1ccc(O)c(OC)c1`, for which, in [1], the K came to 4.6 ×10³ /M/s. For the same compound, the inhibition – broadly, how much of the control response was suppressed – in [3] came out at 21.4%.

On to `O=C(/C=C/c1ccc(O)cc1)c1cccnc1`, for which, in data set [1], the K stood at 5.7 ×10³ /M/s. In data set [4], the 50% inhibitory concentration (IC50) (commonly the midpoint of a concentration-inhibition curve) is over 2000 µM. The inhibition in data set [5] is 21.5%; in [3], 25.2%.

For `O=C(O)/C=C/c1ccc(O)c(O)c1`, the K in data set [1] was found to be 2.9 ×10⁵ /M/s.

Regarding `O=C(/C=C/c1ccc(O)c(O)c1)c1cccnc1`, the outcome (in data set [6]; in data set [7]; in the data set on Cortical neurone [15]) was Active. The inhibition in data set [8] was 20 to 80%; in [5] it was 91.5%; in data set [3], 100%. In addition, the K was 6.8 ×10⁵ /M/s in data set [1] and 3.2 ×10⁵ /M/s in data set [17]. Also, the fold change (FC) in [9] is over 2; in [10], 150. Also, in data set [11], the apparent permeability coefficient (Papp) (usually a coefficient for how fast a substance crosses the barrier) at 6 h, 100 µM came out at 55 nm/s. The inhibition entry in [12] was “inactive”. The Activity entry was “Not Active” in [13] and “Non-Toxic” in the data set with Cortical neurone [16]. In addition, the concentration for half-maximal inhibition (IC50) in data set [4] came out at 1000 µM; in data set [2], 9 µM; in data set [14], 24.4 µM.

As for `O=C(O)/C=C/c1cccc(O)c1`, the IC50 in [2] was over 100 µM.

In turn, `COc1cc(/C=C/C(=O)O)ccc1O` [FERULATE] showed an IC50 in data set [2] of over 100 µM.

Consider `CCOc1cc(/C=C/C(=O)c2cccnc2)ccc1O`, for which the K in data set [1] was 6.1 ×10³ /M/s. For the same compound, the inhibition in data set [10] is 33%; in [5], 18.8%; in [3], 39.5%. For the same compound, the IC50 in data set [4] worked out at 484 µM.

Take `COc1cc(/C=C/C(=O)c2cccnc2)ccc1O`: in [1], the K was determined as 7.1 ×10³ /M/s. The inhibition is 54% in data set [10], 17.5% in [5] and 37.2% in [3]. The apparent permeability (Papp) at 6 h, 100 µM in [11] was 99 nm/s. For the same compound, the half-maximal inhibitory concentration (IC50) in data set [4] was 688 µM.

In the case of `O=C(/C=C/c1cccc(O)c1)c1cccnc1`, the K in data set [1] came to 1.5 ×10³ /M/s. This compound also came in with an apparent permeability coefficient (Papp) at 6 h, 100 µM in [11] of 65 nm/s. The IC50 in data set [4] came out at 266 µM. The inhibition stood at 5.8% in data set [5] and 43.5% in data set [3].

These data come from ChEMBL document CHEMBL4130383, “Hydroxy-substituted trans-cinnamoyl derivatives as multifunctional tools in the context of Alzheimer's disease” (Eur J Med Chem, 2017).
